According to ChEMBL document CHEMBL4819066, “Repurposing primaquine as a polyamine conjugate to become an antibiotic adjuvant” (Bioorg Med Chem, 2021):

How the values were obtained:
[1] = test system: Staphylococcus aureus; assay: Antibacterial activity against methicillin-resistant Staphylococcus aureus ATCC 43300 assessed as reduction in microbial growth after 18 hrs by resazurin dye based assay; format: functional
Summary of the method: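 Overnight culture at 37 °C, diluted 40-fold in MHB and grown 1.5-2 h to mid-log. Inoculum 5 × 10^5 CFU/mL. Two-fold serial dilutions, final 0.008-32 µg/mL, in duplicate. […] Vancomycin served as the Gram-positive standard.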

[2] = test system: Pseudomonas aeruginosa; assay: Antibacterial activity against Pseudomonas aeruginosa ATCC 27853 assessed as reduction in microbial growth after 18 hrs by resazurin dye based assay; format: functional
Summary of the method: (§1)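 Bacteria grown overnight at 37 °C in LB, NB or MHB, diluted 40-fold into MHB and grown 1.5-2 h to mid-log phase. Inoculum 5 × 10^5 CFU/mL (final), 2-fold serial dilutions, final range 0.008-32 µg/mL, in duplicate. […] Colistin as positive control, Z'-factor >0.4 for plate QC.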

[3] = test system: Escherichia coli; assay: Antibacterial activity against Escherichia coli ATCC 25922 assessed as reduction in microbial growth after 18 hrs by resazurin dye based assay; format: functional; summary of the method: as §1
[4] = test system: Klebsiella pneumoniae; assay: Antibacterial activity against Klebsiella pneumoniae ATCC 700603 assessed as reduction in microbial growth after 18 hrs by resazurin dye based assay; format: functional; summary of the method: as §1
[5] = test system: Acinetobacter baumannii; assay: Antibacterial activity against Acinetobacter baumannii ATCC 19606 assessed as reduction in microbial growth after 18 hrs by resazurin dye based assay; format: functional; details: ATCC 19606 = CIP 70.34 = JCM 6841; summary of the method: as §1
[6] = test system: Cryptococcus neoformans; assay: Antifungal activity against Cryptococcus neoformans ATCC 208821 assessed as reduction in microbial growth after 36 hrs by resazurin dye based assay; format: functional
Summary of the method: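 Yeast grown 3 days on YPD agar at 30 °C and diluted in YNB broth to 2.5 × 10^3 CFU/mL. Compounds at 0.008-32 µg/mL final, 2-fold dilutions, in duplicate. After 36 h at 35 °C without shaking, resazurin added at 0.006% final for a further 3 h; MIC read as absorbance at OD570-600. Fluconazole as positive control.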

[7] = test system: Pseudomonas aeruginosa; assay: Potentiation of doxycycline-induced antibacterial activity against Pseudomonas aeruginosa ATCC 27853 assessed as complete reduction in visible microbial growth after 18 hrs in presence of 4.5 uM doxycycline by two fold serial dilution method; format: functional
Summary of the method: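 Adjuvant test by broth dilution: inoculum 5 × 10^5 CFU in 200 µL MHB. Two-fold serial dilutions of each derivative were given with doxycycline fixed at 2 µg/mL. After 18 h at 37 °C, the value recorded was the lowest adjuvant concentration giving complete absence of visible growth. Three independent repeats.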

[8] = test system: Candida albicans; assay: Antifungal activity against Candida albicans ATCC 90028 assessed as reduction in microbial growth after 36 hrs by absorbance at OD530; details: ATCC 90028, 36 h

Measured: MIC

O=C(CCC(=O)Nc1ccc2ncccc2c1)NCCCNCCCCCCCCCCNCCCNC(=O)CCC(=O)Nc1ccc2ncccc2c1
517 µM: [7]
> 33.1 µM: all other assays above

COc1cc(NC(=O)CCC(=O)NCCCNCCCCCCCCNCCCNC(=O)CCC(=O)Nc2cc(OC)cc3cccnc23)c2ncccc2c1
300 µM: [7]
> 32 µM: all other assays above

COc1cc(NC(=O)CCC(=O)NCCCNCCCCNCCCNC(=O)CCC(=O)Nc2cc(OC)cc3cccnc23)c2ncccc2c1
200 µM: [7]
> 33.9 µM: all other assays above

O=C(CCC(=O)Nc1cccc2ncccc12)NCCCNCCCCNCCCNC(=O)CCC(=O)Nc1cccc2ncccc12
300 µM: [7]
> 36.2 µM: all other assays above

O=C(CCC(=O)Nc1cccc2cccnc12)NCCCNCCCCCCNCCCNC(=O)CCC(=O)Nc1cccc2cccnc12
17.6 µM: [1]
100 µM: [7]
> 35.1 µM: all other assays above

CN[C@H](CC(C)C)C(=O)N[C@H]1C(=O)N[C@@H](CC(N)=O)C(=O)N[C@H]2C(=O)N[C@H]3C(=O)N[C@H](C(=O)N[C@H](C(=O)O)c4cc(O)cc(O)c4-c4cc3ccc4O)[C@H](O)c3ccc(c(Cl)c3)Oc3cc2cc(c3O[C@@H]2O[C@H](CO)[C@@H](O)[C@H](O)[C@H]2O[C@H]2C[C@](C)(N)[C@H](O)[C@H](C)O2)Oc2ccc(cc2Cl)[C@H]1O [VANCOMYCIN]
0.7 µM: [1]

O=C(CCC(=O)Nc1ccc2ccccc2n1)NCCCNCCCCCCCCCCNCCCNC(=O)CCC(=O)Nc1ccc2ccccc2n1
517 µM: [7]
> 33.1 µM: all other assays above

C[C@H]1c2cccc(O)c2C(=O)C2=C(O)[C@]3(O)C(=O)C(C(N)=O)=C(O)[C@@H](N(C)C)[C@@H]3[C@@H](O)[C@@H]21 [DOXYCYCLINE]
> 45 µM: [2]

O=C(CCC(=O)Nc1cccc2cccnc12)NCCCNCCCCNCCCNC(=O)CCC(=O)Nc1cccc2cccnc12
566 µM: [7]
> 36.2 µM: all other assays above

COc1cc(NC(=O)CCC(=O)NCCCNCCCCCCCCCCNCCCNC(=O)CCC(=O)Nc2cc(OC)cc3cccnc23)c2ncccc2c1
300 µM: [7]
3.9 µM: [1]
> 31.2 µM: all other assays above

O=C(CCC(=O)Nc1cccc2cccnc12)NCCCNCCCCCCCNCCCNC(=O)CCC(=O)Nc1cccc2cccnc12
200 µM: [7]
> 34.6 µM: all other assays above

O=C(CCC(=O)Nc1cccc2ncccc12)NCCCNCCCCCCCCCCNCCCNC(=O)CCC(=O)Nc1cccc2ncccc12
517 µM: [7]
> 33.1 µM: all other assays above

COc1cc(NC(=O)CCC(=O)NCCCNCCCCCCCNCCCNC(=O)CCC(=O)Nc2cc(OC)cc3cccnc23)c2ncccc2c1
300 µM: [7]
> 32.5 µM: all other assays above

O=C(CCC(=O)Nc1ccc2ncccc2c1)NCCCNCCCCNCCCNC(=O)CCC(=O)Nc1ccc2ncccc2c1
566 µM: [7]
> 36.2 µM: all other assays above

O=C(CCC(=O)NCc1ccccn1)NCCCNCCCCNCCCNC(=O)CCC(=O)NCc1ccccn1
617 µM: [7]
> 39.5 µM: all other assays above

O=C(CCC(=O)NCc1cccnc1)NCCCNCCCCNCCCNC(=O)CCC(=O)NCc1cccnc1
617 µM: [7]
> 39.5 µM: all other assays above

O=C(CCC(=O)Nc1ccc2ccccc2n1)NCCCNCCCCNCCCNC(=O)CCC(=O)Nc1ccc2ccccc2n1
566 µM: [7]
> 36.2 µM: all other assays above

OC(Cn1cncn1)(Cn1cncn1)c1ccc(F)cc1F [FLUCONAZOLE]
26 µM: [6]
0.4 µM: [8]

COc1cc(NC(=O)CCC(=O)NCCCNCCCCCCNCCCNC(=O)CCC(=O)Nc2cc(OC)cc3cccnc23)c2ncccc2c1
300 µM: [7]
> 33 µM: all other assays above

O=C(CCC(=O)NCc1cccnc1)NCCCNCCCCCCCCCCNCCCNC(=O)CCC(=O)NCc1cccnc1
559 µM: [7]
> 35.8 µM: all other assays above

O=C(CCC(=O)Nc1cccc2cccnc12)NCCCNCCCCCCCCNCCCNC(=O)CCC(=O)Nc1cccc2cccnc12
200 µM: [7]
> 34.1 µM: all other assays above

COLISTIN
0.2 µM: [2] | [4] | [5]
0.1 µM: [3]

O=C(CCC(=O)NCc1ccccn1)NCCCNCCCCCCCCCCNCCCNC(=O)CCC(=O)NCc1ccccn1
559 µM: [7]
> 35.8 µM: all other assays above
